Source: PubChem
Hits are enriched below; roughly 2.2% of the tested compounds scored in any of these assays.
PglD DTNB: C. jejuni PglD acetyltransferase inhibitors, primary screen, biochemical, DTNB colorimetric, single point. purified PglD enzyme, DTNB colorimetric CoA detection. 360,000 compounds, 0.098% hits. inhibition, % at 12.5 µM. UDP-N-acetylbacillosamine N-acetyltransferase PglD (Campylobacter jejuni); in the data active = inhibition above about 16%, passing the limit was not always enough
SUMO Mot1 rescue: yeast Mot1-301 growth rescue at high temperature, primary screen, SUMOylation pathway inhibitor project, S. cerevisiae, ATP luminescence, 38.5C; AID 2716, 2010; growth rescue, % at 18.8 µM; 320,000 compounds, 1% hits; S. cerevisiae Mot1-301 growth rescue; percent above DMSO median, 100 means doubled;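 active = every valid replicate shows activation above 250% relative to neutral control wells; inactive = the rest, any valid replicate at or below 250%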;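 also: OY570 slx delta 5 strain wells were the positive control but not used for scaling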
rRNA inh HTS: reduced GFP signal of wild-type E. coli, primary screen, bacterial rRNA inhibitor project, GFP/RFP fluorescence, OD600, single point. AID 720706, 2013. 350,000 compounds, 1.6% hits. E. coli WT GFP vs humanized-ribosome RFP mutants, 24 h; hits give low values; DMSO median 0, no signal -100. GFP signal change (wild-type ribosome), % (no concentration beside the values);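 active = significant combined selectivity score with lowered wild-type GFP, culture density cut under 30%, mutant RFP and density less affected; inactive = any of these conditions unmet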
Cneo AK release: Cryptococcus neoformans cell lysis inducers, primary screen, AK release luminescence, single concentration | C. neoformans lysis, adenylate kinase release luminescence, 4 h; normalised: neutral wells 0, clomiphene wells 100 | lysis activity, % at 15 µM | 360,000 compounds, 0.2% hits;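 active = mean lysis activity across replicates of at least 80%, whatever share of replicates individually reach that level; inactive = mean lysis activity below 80%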
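Signal: Adenylate kinase release luminescence | Assay system: Log-phase Cryptococcus neoformans yeast cells | Input: Cells at 5 × 10^6 per mL | Buffer or medium: Fresh YPD growth medium | Compound: Single dose | Schedule: Static 4 h at 37 °C with compound, 1 h detection | Controls: Clomiphene | Read-out: Luminescence rise reflecting yeast cell lysis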
Yeast superoxide: reduction of superoxide in aged yeast, primary screen, HTS; 330,000 compounds, 0.18% hits; AID 2690, 2010; superoxide response (% of plate mean), % at 10 µM; S. cerevisiae aged cells, superoxide DHE fluorescence; hits give low values;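 active = superoxide response under a set limit, about three screen SD below normal, cut at about 65% in these data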;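 also: yeast aged for seven days with compound at 30 °C before DHE staining; 100% = average MFI of all compound-treated wells on the plate with controls excluded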
Yeast Mot1 SUMO: growth restoration of Mot1-301 yeast on galactose, dose response, SUMO pathway inhibitor project, whole organism, S. cerevisiae, ATP luminescence, cherry-picked samples; growth activity, percent, % at 42 µM; S. cerevisiae Mot1-301 galactose growth, 24 h; -100 = growth of slx-deleted rescue strain; shares compounds with SUMO Mot1 rescue; 2,300 tested, under 10 active;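 active = Signal drops as the depositor expects, and the fitted half-maximal dose is no more than ten times the top valid tested dose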;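 also: more negative values mean stronger growth rescue toward the control strain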
The depositor's hits bear a star; x = no result given; + = active, no number.

SMILES | PglD DTNB | SUMO Mot1 rescue | rRNA inh HTS | Cneo AK release | Yeast superoxide | Yeast Mot1 SUMO
CCOC(=O)C1CCN(C(=O)COc2ccc(S(=O)(=O)N3CCOCC3)cc2)CC1 | -4.8 | 14.5 | 6.2 | 7.2 | 99.3 | x
CC1c2cc3c(cc2CCN1CC(=O)Nc1ccccc1)OCCCO3 (stereo not given) | -1.7 | 653.3* | x | 7.6 | 103.2 | 0.5
Cc1cc(C)c2c(=O)[nH]cnc2n1 | x | 997.5* | 7.2 | x | 81.7 | 0.0
CCC(C)NCCCCOc1cc(C)cc(C(C)C)c1 (stereo not given) | x | 401.4* | x | x | 95.2 | -0.1
COc1ccc(CN(C)C[C@H]2OCCCC[C@H](C)Oc3ccc(NC(=O)NC4CCCCC4)cc3C(=O)N([C@H](C)CO)C[C@@H]2C)cc1 | 6.5 | x | 2.2 | -2.3 | x | x
O=C(Nc1ccc2c(c1)oc1ccccc12)C1CC1 | -2.1 | + | x | -2.6 | 81.7 | -0.4
CCOC(=O)c1ccc(NC(=O)c2nc[nH]c2C(=O)N2CCc3ccccc3C2)cc1 | 0.9 | 371.0* | 7.8 | -3.3 | 94.4 | 0.3
C[N+]1(C)CC[C@H](OC(=O)[C@@](O)(c2ccccc2)C2CCCC2)C1 | -0.2 | 2.6 | x | -3.0 | 100.6 | x
CC1(OC(=O)CCc2ccccc2)C(=O)C=C2C=C(c3ccc(C#N)cc3)N(CC3CC3)C=C2C1=O (stereo not given) | -2.4 | 588.6* | 17.3 | -0.8 | 101.2 | 0.2
CC(=O)C(C(c1ccccc1)N1CCOCC1)N1CCOCC1 (stereo not given) | 1.1 | x | 14.1 | 0.1 | x | x
CC12CCC(=O)N1C(C(=O)Nc1ccccc1F)CS2 (stereo not given) | 0.4 | 792.6* | 2.6 | 0.1 | 103.3 | 0.5
C/C=C/c1ccc2c(c1)O[C@H](CNC)[C@@H](C)CN([C@H](C)CO)S2(=O)=O | x | x | 5.5 | x | x | x
COCC(=O)Nc1ccc2c(c1)[C@H]1C[C@H](CC(=O)NCc3cc(F)ccc3F)O[C@H](CO)[C@H]1O2 | 3.2 | x | -1.5 | -38.3 | x | x
O=C(c1ccc([N+](=O)[O-])o1)N1CCN(c2nc3c(Cl)cccc3s2)CC1 | x | 769.4* | -53.7 | x | 84.4 | -0.9
O=C(CCN1CCN(c2ccccn2)CC1)Nc1ccc(F)cc1 | -7.4 | 7.5 | x | 1.2 | 104.1 | x
C[C@@H]1CN([C@H](C)CO)C(=O)c2cccc(NC(=O)c3cnccn3)c2O[C@H]1CN(C)Cc1ccccc1 | 8.4 | x | -1.5 | -2.0 | x | x
Cc1cnc(C(=O)OCC(=O)Nc2ccc(C)c(S(=O)(=O)N(C)C)c2)cn1 | x | 668.6* | 1.9 | x | 103.8 | 0.6
CC1=C(C(=O)Nc2ccccc2)C(c2ccccc2[N+](=O)[O-])NC(=O)N1 (stereo not given) | -0.7 | + | 12.4 | -0.3 | 117.0 | -1.0
O=C(CN1CCN(Cc2ccc(F)cc2)CC1)NCc1ccccc1 | -8.9 | 650.8* | 12.6 | 0.1 | 102.3 | 0.4
Cn1c(=O)[nH]c(=O)c2c1nc(NCCN)n2CCOc1ccccc1 | -3.6 | 460.6* | 7.5 | 2.8 | 103.4 | -0.7
O=C(NCCCN=C1NS(=O)(=O)c2ccccc21)c1ccc(F)cc1 | -0.6 | 5.8 | -2.8 | -1.5 | 98.7 | x
CCOC(=O)c1ccc(NC(=O)Nc2ccc(F)cc2)cc1 | -2.2 | 9.8 | x | -3.4 | 126.3 | x
Cc1noc(C)c1NC(=O)Nc1ccc2c(c1)C(=O)N([C@H](C)CO)C[C@H](C)[C@@H](CN(C)C(=O)C1CCCCC1)OCCCC[C@H](C)O2 | 4.1 | x | 2.0 | 0.7 | x | x
CCc1cc2c(NCCO)ncnc2s1 | -4.3 | + | x | 2.9 | 103.8 | 0.5
CCCNC(=O)[C@H]1[C@H](CO)[C@H]2Cn3c(ccc(-c4ccncc4)c3=O)[C@@H]1N2CC1CC1 | -1.4 | x | 3.0 | x | x | x
Cc1ccc(F)cc1NS(=O)(=O)c1ccc(Cl)s1 | 2.0 | 377.9* | x | 0.4 | 98.9 | 0.5
